Legend:
[1] = Inhibition of HCV NS5B Cdelta21 RNA polymerase activity assessed as incorporation of [33P]-CTP into heteropolymer RNA template after 150 mins; set-up: species or system Hepacivirus hominis
Method in brief: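 Radiolabeled nucleotide incorporation using 30 nM NS5B (Δ21) with 100 nM heteropolymer RNA template and 0.25 mM trinucleotide initiator. Buffer: 20 mM HEPES pH 7.3, 7.5 mM DTT, 20 units/mL RNasin, 10 mM MgCl₂, 60 mM NaCl, BSA, GTP/ATP/UTP, [³³P]-CTP with 20 nM CTP. Run 150 min at room temperature, EDTA-stopped, filter-washed, incorporated label counted. IC50 from 10 twofold dilutions in duplicate.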

Hepatitis C virus = experiment: Antiviral activity against HCV 1b con1 assessed as inhibition of viral RNA replication after 3 days by RT-PCR analysis; assay type: functional, organism-based, Hepacivirus hominis; conditions: Con1, 72 h
Method in brief: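 Genotype 1b-Con1 replicon cells were seeded at 5000/well one day before dosing. Inhibitor was added at 0.5% final DMSO in medium with 5% FBS, and cells were harvested after 3 days. Replicon RNA was quantified by Taqman real-time RT-PCR normalized to GAPDH RNA. EC50 came from 10 serial twofold dilutions in duplicate.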

IC50 [1] [nM] | EC50 (Hepatitis C virus) [nM] | SMILES
8 | 2800 | O=C(NS(=O)(=O)CCCCl)c1c(-c2ccc[nH]c2=O)c2cc(Cl)ccc2n1Cc1ccccc1F
7000 |  | Nc1cc(Cn2c(CC(=O)O)c(-c3ccc[nH]c3=O)c3cc(Cl)ccc32)ccn1
> 20000 |  | CS(=O)(=O)NCc1c(-c2ccc[nH]c2=O)c2cc(Cl)ccc2n1Cc1ccnc(N)c1
28 | 1400 | O=C(NS(=O)(=O)C1CCCC1)c1c(-c2ccc[nH]c2=O)c2cc(Cl)ccc2n1Cc1ccccc1F
31 | 1000 | CC(C)(C)S(=O)(=O)NC(=O)c1c(-c2ccc[nH]c2=O)c2cc(Cl)ccc2n1Cc1ccnc(N)c1
36 | 1700 | N#Cc1ccc(S(=O)(=O)NC(=O)c2c(-c3ccc[nH]c3=O)c3cc(Cl)ccc3n2Cc2ccnc(N)c2)cc1
36 | 1000 | Nc1cccc(S(=O)(=O)NC(=O)c2c(-c3ccc[nH]c3=O)c3cc(Cl)ccc3n2Cc2ccnc(N)c2)c1
27 | 3000 | CS(=O)(=O)NC(=O)c1c(-c2c[nH]c(=O)[nH]c2=O)c2cc(Cl)ccc2n1Cc1ccnc(N)c1
18 | 20 | CS(=O)(=O)Nc1cccc(S(=O)(=O)NC(=O)c2c(-c3ccc[nH]c3=O)c3cc(Cl)ccc3n2Cc2ccccc2F)c1
13 | 400 | CC(C)S(=O)(=O)NC(=O)c1c(-c2ccc[nH]c2=O)c2cc(Cl)ccc2n1Cc1ccccc1F
41 | 2200 | CS(=O)(=O)NC(=O)c1c(-c2ccc[nH]c2=O)c2cc(Cl)ccc2n1Cc1ccc(F)cc1F
32 | 1100 | COC(=O)c1ccc(S(=O)(=O)NC(=O)c2c(-c3ccc[nH]c3=O)c3cc(Cl)ccc3n2Cc2ccnc(N)c2)cc1
29 | 2200 | Nc1cc(Cn2c(C(=O)NS(N)(=O)=O)c(-c3ccc[nH]c3=O)c3cc(Cl)ccc32)ccn1
> 20000 |  | CCOC(=O)c1c(-c2ccc[nH]c2=O)c2cc(Cl)ccc2n1Cc1ccnc(N)c1
49 | 1600 | Nc1cc(Cn2c(C(=O)NS(=O)(=O)c3ccc(F)cc3F)c(-c3ccc[nH]c3=O)c3cc(Cl)ccc32)ccn1
24 | 1200 | Nc1cc(Cn2c(C(=O)NS(=O)(=O)Cc3ccccc3)c(-c3ccc[nH]c3=O)c3cc(Cl)ccc32)ccn1
19 | 600 | Cc1ccc(S(=O)(=O)NC(=O)c2c(-c3ccc[nH]c3=O)c3cc(Cl)ccc3n2Cc2ccnc(N)c2)cc1
28 | 700 | Nc1cc(Cn2c(C(=O)NS(=O)(=O)c3cc(F)ccc3F)c(-c3ccc[nH]c3=O)c3cc(Cl)ccc32)ccn1
570 | 8000 | O=c1[nH]cccc1-c1c(-c2nc3ccccc3[nH]2)n(Cc2ccc(F)cc2F)c2ccc(Cl)cc12

Further lines, the compound ahead of its results:

SMILES | IC50 [1] [nM] | EC50 (Hepatitis C virus) [nM]
COc1ccc(S(=O)(=O)NC(=O)c2c(-c3ccc[nH]c3=O)c3cc(Cl)ccc3n2Cc2ccnc(N)c2)cc1 | 22 | 500
N#Cc1c(-c2ccc[nH]c2=O)c2cc(Cl)ccc2n1Cc1ccnc(N)c1 | > 20000 | 8300
CCS(=O)(=O)NC(=O)c1c(-c2ccc[nH]c2=O)c2cc(Cl)ccc2n1Cc1ccnc(N)c1 | 18 | 600
Nc1cc(Cn2c(C(=O)NS(=O)(=O)c3cccc(S(N)(=O)=O)c3)c(-c3ccc[nH]c3=O)c3cc(Cl)ccc32)ccn1 | 34 | 1900
Nc1cc(Cn2c(C(=O)NS(=O)(=O)c3ccccc3N)c(-c3ccc[nH]c3=O)c3cc(Cl)ccc32)ccn1 | 28 | 1700
CS(=O)(=O)NC(=O)c1c(-c2ccc[nH]c2=O)c2cc(C(F)(F)F)ccc2n1Cc1ccccc1F | 6 | 120
Nc1cc(Cn2c(C(=O)NS(=O)(=O)c3cccc(Cl)c3)c(-c3ccc[nH]c3=O)c3cc(Cl)ccc32)ccn1 | 43 | 1500
CS(=O)(=O)NC(=O)c1c(-n2c(=O)[nH]c3cscc3c2=O)c2cc(C(F)(F)F)ccc2n1Cc1ccccc1F | 15 | 700
CS(=O)(=O)Nc1ccc(S(=O)(=O)NC(=O)c2c(-c3ccc[nH]c3=O)c3cc(Cl)ccc3n2Cc2ccnc(N)c2)cc1 | 20 | 500
Nc1cc(Cn2c(C(=O)NS(=O)(=O)c3ccc(O)cc3)c(-c3ccc[nH]c3=O)c3cc(Cl)ccc32)ccn1 | 24 | 100
Nc1cc(Cn2c(C3=NS(=O)(=O)c4ccccc4N3)c(-c3ccc[nH]c3=O)c3cc(Cl)ccc32)ccn1 | 12 | 600
Nc1cc(Cn2c(C(=O)NS(=O)(=O)c3ccccc3)c(-c3ccc[nH]c3=O)c3cc(Cl)ccc32)ccn1 | 16 | 400
Nc1ccc(S(=O)(=O)NC(=O)c2c(-c3ccc[nH]c3=O)c3cc(Cl)ccc3n2Cc2ccnc(N)c2)cc1 | 35 | 400
Cc1cc(F)ccc1S(=O)(=O)NC(=O)c1c(-c2ccc[nH]c2=O)c2cc(Cl)ccc2n1Cc1ccnc(N)c1 | 34 | 1900
Nc1cc(Cn2c(C(=O)NS(=O)(=O)c3ccccc3F)c(-c3ccc[nH]c3=O)c3cc(Cl)ccc32)ccn1 | 31 | 800
CS(=O)(=O)Nc1cccc(S(=O)(=O)NC(=O)c2c(-c3ccc[nH]c3=O)c3cc(Cl)ccc3n2Cc2ccnc(N)c2)c1 |  | 11
CS(=O)(=O)NC(=O)c1c(-c2ccc[nH]c2=O)c2cc(Cl)ccc2n1Cc1ccccc1F | 33 | 230
CS(=O)(=O)NC(=O)Cc1c(-c2ccc[nH]c2=O)c2cc(Cl)ccc2n1Cc1ccnc(N)c1 | 2200 | 
Nc1cc(Cn2c(C(=O)NS(=O)(=O)c3cc(F)cc(F)c3)c(-c3ccc[nH]c3=O)c3cc(Cl)ccc32)ccn1 | 26 | 700
CS(=O)(=O)NC(=O)c1c(-c2ccc[nH]c2=O)c2cc(Cl)ccc2n1Cc1ccnc(N)c1 | 18 | 300
CCNS(=O)(=O)c1c(-c2ccc[nH]c2=O)c2cc(Cl)ccc2n1Cc1ccc(F)cc1F | 3000 | 
CS(=O)(=O)NCCS(=O)(=O)NC(=O)c1c(-c2ccc[nH]c2=O)c2cc(Cl)ccc2n1Cc1ccccc1F | 5 | 470
O=C(NS(=O)(=O)C1CC1)c1c(-c2ccc[nH]c2=O)c2cc(Cl)ccc2n1Cc1ccccc1F | 5 | 270
COC(=O)c1cccc(S(=O)(=O)NC(=O)c2c(-c3ccc[nH]c3=O)c3cc(Cl)ccc3n2Cc2ccnc(N)c2)c1 | 27 | 300
NS(=O)(=O)c1c(-c2ccc[nH]c2=O)c2cc(Cl)ccc2n1Cc1ccc(F)cc1F | 2700 | 

Source: ChEMBL document CHEMBL1932928, “II. Novel HCV NS5B polymerase inhibitors: discovery of indole C2 acyl sulfonamides” (Bioorg Med Chem Lett, 2012)
